Legend:
Homo sapiens [1] = species: Homo sapiens; test: Toxicity in malaria patient assessed as vomiting on day 1 after treatment at quartile 1 of compound concentration; type: organism-based; conditions: in vivo
How it was run: (§1)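 Mothers or guardians were questioned at each follow-up visit about the child's symptoms and drug intake. Children were grouped into quartiles by whole-blood chloroquine concentration 1 day after the end of treatment. Symptom frequency is given as n/N (%), and vomiting duration in days. Trend across quartiles was tested with the nonparametric test for trend.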

Homo sapiens [2] = species: Homo sapiens; test: Toxicity in malaria patient assessed as vomiting on day 1 after treatment at quartile 2 of compound concentration; type: organism-based; conditions: in vivo; how it was run: as §1
Homo sapiens [3] = species: Homo sapiens; test: Toxicity in malaria patient assessed as vomiting on day 1 after treatment at quartile 3 of compound concentration; type: organism-based; conditions: in vivo; how it was run: as §1
Homo sapiens [4] = species: Homo sapiens; test: Toxicity in malaria patient assessed as vomiting on day 1 after treatment at quartile 4 of compound concentration; type: organism-based; conditions: in vivo; how it was run: as §1
Homo sapiens [5] = species: Homo sapiens; test: Toxicity in malaria patient assessed as diarrhea on day 1 after treatment at quartile 1 of compound concentration; type: organism-based; conditions: in vivo; how it was run: as §1
Homo sapiens [6] = species: Homo sapiens; test: Toxicity in malaria patient assessed as diarrhea on day 1 after treatment at quartile 2 of compound concentration; type: organism-based; conditions: in vivo; how it was run: as §1
Homo sapiens [7] = species: Homo sapiens; test: Toxicity in malaria patient assessed as diarrhea on day 1 after treatment at quartile 3 of compound concentration; type: organism-based; conditions: in vivo; how it was run: as §1
Homo sapiens [8] = species: Homo sapiens; test: Toxicity in malaria patient assessed as diarrhea on day 1 after treatment at quartile 4 of compound concentration; type: organism-based; conditions: in vivo; how it was run: as §1
Homo sapiens [9] = species: Homo sapiens; test: Toxicity in malaria patient assessed as duration of vomiting at quartile 1 of compound concentration; type: organism-based; conditions: in vivo; how it was run: as §1
Homo sapiens [10] = species: Homo sapiens; test: Toxicity in malaria patient assessed as duration of vomiting at quartile 2 of compound concentration; type: organism-based; conditions: in vivo; how it was run: as §1
Homo sapiens [11] = species: Homo sapiens; test: Toxicity in malaria patient assessed as duration of vomiting at quartile 3 of compound concentration; type: organism-based; conditions: in vivo; how it was run: as §1
Homo sapiens [12] = species: Homo sapiens; test: Toxicity in malaria patient assessed as duration of vomiting at quartile 4 of compound concentration; type: organism-based; conditions: in vivo; how it was run: as §1
[13] = Plasma protein binding in healthy human; type: ADME, cell-free; conditions: read-out: PPB
[14] = Drug level in malaria patient whole blood on day 4; type: ADME, tissue-based; conditions: human, read-out: Drug uptake
How it was run: (§2)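 Observational study of 102 children in Guinea-Bissau given chloroquine unsupervised under routine prescribing, usually split into two to three daily doses of 6.6 mg kg−1. Whole blood was drawn 1, 4 and 14 days after the last reported dose for chloroquine and desethylchloroquine analysis. Values are medians with interquartile range, in nM.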

[15] = Drug level in malaria patient whole blood on day 1; type: ADME, tissue-based; conditions: human, read-out: Drug uptake; how it was run: as §2
[16] = Drug level in malaria patient whole blood on day 14; type: ADME, tissue-based; conditions: human, read-out: Drug uptake; how it was run: as §2
[17] = Volume of distribution in malaria patient; type: ADME, organism-based; conditions: human, in vivo
[18] = Drug level in malaria patient whole blood assessed as desethychloroquine level on day 1; type: ADME, tissue-based; conditions: human, read-out: Drug uptake; how it was run: as §2
[19] = Drug level in malaria patient whole blood assessed as desethychloroquine level on day 4; type: ADME, tissue-based; conditions: human, read-out: Drug uptake; how it was run: as §2
[20] = Drug level in malaria patient whole blood assessed as desethychloroquine level on day 14; type: ADME, tissue-based; conditions: human, read-out: Drug uptake; how it was run: as §2

fraction unbound [13]	concentration [14]	concentration [15]	concentration [16]	Vd [17]	concentration [18]	concentration [19]	concentration [20]	SMILES	Activity (Homo sapiens [1])	Activity (Homo sapiens [2])	Activity (Homo sapiens [3])	Activity (Homo sapiens [4])	Activity (Homo sapiens [5])	Activity (Homo sapiens [6])	Activity (Homo sapiens [7])	Activity (Homo sapiens [8])	Time (Homo sapiens [9])	Time (Homo sapiens [10])	Time (Homo sapiens [11])	Time (Homo sapiens [12])
0.5	626 nM	894 nM	204 nM	> 100 L/kg				CCN(CC)CCCC(C)Nc1ccnc2cc(Cl)ccc12 (stereo not given) [CHLOROQUINE]	25%	24%	14%	8%	42%	64%	33%	21%	1.4 days	1.1 days	0.5 days	0.5 days
					638 nM	446 nM	181 nM	CCNCCCC(C)Nc1ccnc2cc(Cl)ccc12 (stereo not given) [DESETHYLCHLOROQUINE]												

From ChEMBL document CHEMBL1649116, “Chloroquine is grossly overdosed and overused but well tolerated in Guinea-bissau” (Antimicrob Agents Chemother, 2009)
